Measured values from paper PMC3711073 (Angewandte Chemie (International ed. in English), 2012).
pIC50: −log10 of the molar value. Read-outs that look alike come from different tables or passages of the source.

How the values were obtained:
[1] = target: MLL-GACKIX complex (GACKIX domain of CBP/p300) (Mus musculus, UniProt P45481); assay type: binding
Summary of the method: (§1)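 Test compound added at increasing concentrations to the preformed GACKIX domain complex with either fluorescein-tagged MLL activation-domain peptide or fluorescein-tagged pKID peptide. Displacement was tracked as the change in fluorescence polarization.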

[2] = target: GACKIX domain of CBP/p300 (Mus musculus, UniProt P45481); assay: Ligand-detected 1D 1H-NMR binding to GACKIX with MLL and KID peptide competition; conditions: sekikaic acid 15 μM, GACKIX 5 μM, MLL and pKID peptide 15 μM each
Chain of GACKIX domain of CBP/p300 (P45481 586-665 limits assumed): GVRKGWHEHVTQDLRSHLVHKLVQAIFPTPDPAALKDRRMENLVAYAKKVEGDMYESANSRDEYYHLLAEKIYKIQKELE
Summary of the method: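 Aromatic 1H resonances of the test compound (15 μM) were recorded alone and after adding GACKIX (5 μM). MLL and pKID peptides (15 μM each) were then added singly or together. Resonance positions were compared with the unbound-state spectrum to judge reversal of binding.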

VP2-Med15(107-357) = target: T1, VP2-Med15(107-357) (Saccharomyces cerevisiae, UniProt P19659); assay: Competitive FP binding assay of VP2 with Med15; conditions: specificity
T1 sequence (P19659 107-357): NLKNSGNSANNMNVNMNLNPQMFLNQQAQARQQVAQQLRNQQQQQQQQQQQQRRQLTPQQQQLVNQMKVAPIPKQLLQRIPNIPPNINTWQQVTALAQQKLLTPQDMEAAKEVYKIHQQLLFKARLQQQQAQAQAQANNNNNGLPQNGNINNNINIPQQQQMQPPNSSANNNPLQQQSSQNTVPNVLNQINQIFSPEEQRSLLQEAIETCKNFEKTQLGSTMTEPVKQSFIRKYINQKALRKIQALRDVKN

[3] = test system: c-Jun-driven gene Cyclin D1; assay: Cell-based assay of c-Jun-driven gene Cyclin D1 expression; conditions: SI Figure 7
[4] = target: Fl-KID-GACKIX complex (GACKIX domain of CBP/p300) (Mus musculus, UniProt P45481); assay: Fluorescence polarization inhibition of the Fl-KID-GACKIX complex; assay type: binding
Chain of Fl-KID-GACKIX complex (GACKIX domain of CBP/p300) (P45481 586-665 limits assumed, one chain of several): as the sequence (P45481 586-665 limits assumed) above
Summary of the method: as §1

Chain of MLL-GACKIX complex (GACKIX domain of CBP/p300) (P45481 586-665 limits assumed, one chain of several): as the sequence (P45481 586-665 limits assumed) above

| pIC50 ([1]; read-out: IC50, inhibition of the MLL-GACKIX complex, FP, fluorescein-tagged MLL) | Reversibility of binding to GACKIX [2] | Inhibition of VP2-Med15(107-357) (in words) (VP2-Med15(107-357)) | pIC50 [1] | pIC50 [4] | Inhibition of Fl-MLL binding to GACKIX (in words) ([1]; competitive FP binding assay) | Inhibition of Fl-KID binding to GACKIX (in words) ([4]; competitive FP binding assay) | SMILES | Effect on expression of c-Jun-driven gene Cyclin D1 in cells [3] |
| --- | --- | --- | --- | --- | --- | --- | --- | --- |
| 4.47 | reversible | did not significantly inhibit |  |  |  |  | CCCc1cc(OC)cc(O)c1C(=O)Oc1c(OC)cc(CCC)c(C(=O)O)c1O [sekikaic acid] | dose dependent down regulation |
|  |  |  | 4.77 | 4.60 |  |  | CCCCCc1c2c(cc(O)c1C(=O)O)OC(=O)c1c(cc(OC)cc1C(=O)CCCC)O2 [lobaric acid] | dose dependent down regulation |
|  |  |  |  |  | unable to significantly inhibit | unable to significantly inhibit | Cc1cc(OC(=O)c2c(C)cc(O)cc2O)cc(O)c1C(=O)O [lecanoric acid, reference compound] | no effect |
